{"source": "ChEMBL document CHEMBL1909554", "about": "“Total synthesis and bioactivity of the marine alkaloid pityriacitrin and some of its derivatives” (Eur J Med Chem, 2011)", "key": {"MDA-MB-231 [1]": {"system": "MDA-MB-231", "assay": "Induction of apoptosis in human MDA231 cells at 10 nM by annexin-V/7-AAD staining-based fluorescence assay", "assay_type": "functional", "outline": "(§1)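 MDA-231 breast carcinoma cells were exposed to test compounds at 10, 20 or 50 µM, or to paclitaxel as reference at 10 or 50 nM. Results are expressed as percent apoptotic cells.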"}, "MDA-MB-231 [2]": {"system": "MDA-MB-231", "assay": "Induction of apoptosis in human MDA231 cells at 50 nM by annexin-V/7-AAD staining-based fluorescence assay", "assay_type": "functional", "outline": "as §1"}, "PC-3": {"system": "PC-3", "assay": "Cytotoxicity against human PC3 cells after 18 hrs by MTT assay", "assay_type": "functional, cell-based", "details": "PC-3, 96 h, in the assay text read “after 96 hrs” for “after 18 hrs”", "outline": "(§2)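 MTT metabolic assay. Cells were exposed to compound continuously starting 18 h after setup, and survival was read at 96 h. IC50 is the concentration giving 50% growth inhibition relative to untreated cells. Values are means of three independent determinations.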"}, "MCF7": {"system": "MCF7", "assay": "Cytotoxicity against human MCF7 cells […] by MTT assay", "assay_type": "functional, cell-based", "outline": "as §2"}, "[3]": {"assay": "Cytotoxicity against human MDA231 cells […] by MTT assay", "assay_type": "functional, cell-based", "details": "MDA-MB-231", "outline": "as §2"}, "MDA-MB-231 [4]": {"system": "MDA-MB-231", "assay": "Induction of apoptosis in human MDA231 cells at 50 uM by annexin-V/7-AAD staining-based fluorescence assay", "assay_type": "functional", "outline": "as §1"}, "MDA-MB-231 [5]": {"system": "MDA-MB-231", "assay": "Induction of necrosis in human MDA231 cells at 50 uM by annexin-V/7-AAD staining-based fluorescence assay", "assay_type": "functional, cell-based"}, "MDA-MB-231 [6]": {"system": "MDA-MB-231", "assay": "Induction of apoptosis in human MDA231 cells at 20 uM by annexin-V/7-AAD staining-based fluorescence assay", "assay_type": "functional", "outline": "as §1"}, "MDA-MB-231 [7]": {"system": "MDA-MB-231", "assay": "Induction of apoptosis in human MDA231 cells by annexin-V/7-AAD staining-based fluorescence assay", "assay_type": "functional, cell-based"}, "[8]": {"target": "Dual specificity mitogen-activated protein kinase kinase 1 (Homo sapiens) (UniProt Q02750)", "sequence (Q02750 whole entry)": "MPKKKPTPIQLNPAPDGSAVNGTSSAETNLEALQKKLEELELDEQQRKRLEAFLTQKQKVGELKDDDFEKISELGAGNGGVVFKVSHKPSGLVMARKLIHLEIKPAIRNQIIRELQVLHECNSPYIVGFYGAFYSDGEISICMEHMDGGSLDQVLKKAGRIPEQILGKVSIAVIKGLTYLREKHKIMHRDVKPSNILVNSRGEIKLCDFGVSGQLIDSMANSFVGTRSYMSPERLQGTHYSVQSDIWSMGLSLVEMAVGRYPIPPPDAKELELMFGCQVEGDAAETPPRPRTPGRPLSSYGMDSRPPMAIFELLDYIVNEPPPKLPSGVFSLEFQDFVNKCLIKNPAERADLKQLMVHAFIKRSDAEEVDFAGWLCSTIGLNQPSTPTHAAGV", "assay": "Inhibition of human recombinant MEK1 at 10 uM after 4 hrs by Kinase-Glo luminescent assay", "outline": "(§3)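 Full-length human recombinant kinases were incubated in kinase buffer containing ATP and poly(Glu:Tyr) substrate, with or without compound at 10 µM final, for 4 h at room temperature. Remaining ATP was quantified by Kinase-Glo luminescence.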"}, "[9]": {"target": "Epidermal growth factor receptor (Homo sapiens) (UniProt P00533)", "sequence (P00533 whole entry)": "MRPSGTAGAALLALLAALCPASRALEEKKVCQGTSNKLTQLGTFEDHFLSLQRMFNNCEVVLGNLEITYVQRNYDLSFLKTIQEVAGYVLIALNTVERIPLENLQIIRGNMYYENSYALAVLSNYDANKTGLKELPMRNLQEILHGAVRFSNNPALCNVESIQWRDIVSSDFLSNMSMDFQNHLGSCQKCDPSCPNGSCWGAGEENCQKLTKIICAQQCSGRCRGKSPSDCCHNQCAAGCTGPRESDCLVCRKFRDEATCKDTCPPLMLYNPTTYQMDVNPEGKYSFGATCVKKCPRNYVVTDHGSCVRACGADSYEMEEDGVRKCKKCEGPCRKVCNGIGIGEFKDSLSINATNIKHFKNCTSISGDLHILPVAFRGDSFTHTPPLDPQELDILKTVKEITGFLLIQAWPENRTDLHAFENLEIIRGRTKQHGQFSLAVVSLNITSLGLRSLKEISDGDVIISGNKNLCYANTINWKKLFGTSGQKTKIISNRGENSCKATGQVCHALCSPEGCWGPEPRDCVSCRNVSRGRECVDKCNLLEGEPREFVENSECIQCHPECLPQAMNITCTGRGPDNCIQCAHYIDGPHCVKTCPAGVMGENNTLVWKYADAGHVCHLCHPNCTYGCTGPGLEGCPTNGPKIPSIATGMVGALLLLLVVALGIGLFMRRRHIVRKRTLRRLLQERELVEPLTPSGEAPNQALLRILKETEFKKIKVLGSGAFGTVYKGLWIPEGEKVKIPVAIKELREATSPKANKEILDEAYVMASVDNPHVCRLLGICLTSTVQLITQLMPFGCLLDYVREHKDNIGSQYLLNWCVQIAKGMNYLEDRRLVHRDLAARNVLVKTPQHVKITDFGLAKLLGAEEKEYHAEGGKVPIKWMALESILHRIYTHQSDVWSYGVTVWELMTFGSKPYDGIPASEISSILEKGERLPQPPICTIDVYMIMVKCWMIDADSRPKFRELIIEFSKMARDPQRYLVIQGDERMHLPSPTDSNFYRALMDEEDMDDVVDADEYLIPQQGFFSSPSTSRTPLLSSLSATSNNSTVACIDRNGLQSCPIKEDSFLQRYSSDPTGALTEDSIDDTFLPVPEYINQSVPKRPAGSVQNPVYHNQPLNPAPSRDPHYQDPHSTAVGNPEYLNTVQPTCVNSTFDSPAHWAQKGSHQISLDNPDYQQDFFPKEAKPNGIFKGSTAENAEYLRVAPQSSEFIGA", "assay": "Inhibition of human recombinant EGFR at 10 uM after 4 hrs by Kinase-Glo luminescent assay", "outline": "as §3"}, "[10]": {"target": "Proto-oncogene tyrosine-protein kinase Src (Homo sapiens) (UniProt P12931)", "sequence (P12931 2-536 limits assumed)": "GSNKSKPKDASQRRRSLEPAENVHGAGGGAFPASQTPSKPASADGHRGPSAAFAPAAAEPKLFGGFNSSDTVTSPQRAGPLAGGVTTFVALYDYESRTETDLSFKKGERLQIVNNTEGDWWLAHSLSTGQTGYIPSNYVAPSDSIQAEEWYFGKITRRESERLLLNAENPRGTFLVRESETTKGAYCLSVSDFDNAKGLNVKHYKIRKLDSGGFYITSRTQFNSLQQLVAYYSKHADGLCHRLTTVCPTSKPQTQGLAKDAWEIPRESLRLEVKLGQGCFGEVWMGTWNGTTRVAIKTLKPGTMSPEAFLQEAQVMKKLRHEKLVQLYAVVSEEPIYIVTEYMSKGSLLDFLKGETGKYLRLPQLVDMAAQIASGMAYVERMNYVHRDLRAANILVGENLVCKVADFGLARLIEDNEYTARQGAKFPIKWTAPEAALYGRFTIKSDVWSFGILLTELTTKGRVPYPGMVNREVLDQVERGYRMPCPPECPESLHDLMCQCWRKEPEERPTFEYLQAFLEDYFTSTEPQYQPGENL", "assay": "Inhibition of human recombinant Src at 10 uM after 4 hrs by Kinase-Glo luminescent assay", "outline": "as §3"}, "[11]": {"target": "Aurora kinase B (Homo sapiens) (UniProt Q96GD4)", "sequence (Q96GD4 whole entry)": "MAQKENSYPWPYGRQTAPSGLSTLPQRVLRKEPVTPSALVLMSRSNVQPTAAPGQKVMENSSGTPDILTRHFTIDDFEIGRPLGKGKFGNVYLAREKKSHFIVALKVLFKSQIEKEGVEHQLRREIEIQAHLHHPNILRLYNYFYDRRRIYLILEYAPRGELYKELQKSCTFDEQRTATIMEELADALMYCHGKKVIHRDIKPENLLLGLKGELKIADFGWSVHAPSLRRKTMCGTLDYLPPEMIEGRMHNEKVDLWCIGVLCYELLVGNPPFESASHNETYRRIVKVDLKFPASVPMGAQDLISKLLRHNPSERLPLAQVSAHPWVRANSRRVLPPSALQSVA", "assay": "Inhibition of human recombinant Aurora B at 10 uM after 4 hrs by Kinase-Glo luminescent assay", "outline": "as §3"}, "[12]": {"target": "Focal adhesion kinase 1 (Homo sapiens) (UniProt Q05397)", "sequence (Q05397 2-1052 limits assumed)": "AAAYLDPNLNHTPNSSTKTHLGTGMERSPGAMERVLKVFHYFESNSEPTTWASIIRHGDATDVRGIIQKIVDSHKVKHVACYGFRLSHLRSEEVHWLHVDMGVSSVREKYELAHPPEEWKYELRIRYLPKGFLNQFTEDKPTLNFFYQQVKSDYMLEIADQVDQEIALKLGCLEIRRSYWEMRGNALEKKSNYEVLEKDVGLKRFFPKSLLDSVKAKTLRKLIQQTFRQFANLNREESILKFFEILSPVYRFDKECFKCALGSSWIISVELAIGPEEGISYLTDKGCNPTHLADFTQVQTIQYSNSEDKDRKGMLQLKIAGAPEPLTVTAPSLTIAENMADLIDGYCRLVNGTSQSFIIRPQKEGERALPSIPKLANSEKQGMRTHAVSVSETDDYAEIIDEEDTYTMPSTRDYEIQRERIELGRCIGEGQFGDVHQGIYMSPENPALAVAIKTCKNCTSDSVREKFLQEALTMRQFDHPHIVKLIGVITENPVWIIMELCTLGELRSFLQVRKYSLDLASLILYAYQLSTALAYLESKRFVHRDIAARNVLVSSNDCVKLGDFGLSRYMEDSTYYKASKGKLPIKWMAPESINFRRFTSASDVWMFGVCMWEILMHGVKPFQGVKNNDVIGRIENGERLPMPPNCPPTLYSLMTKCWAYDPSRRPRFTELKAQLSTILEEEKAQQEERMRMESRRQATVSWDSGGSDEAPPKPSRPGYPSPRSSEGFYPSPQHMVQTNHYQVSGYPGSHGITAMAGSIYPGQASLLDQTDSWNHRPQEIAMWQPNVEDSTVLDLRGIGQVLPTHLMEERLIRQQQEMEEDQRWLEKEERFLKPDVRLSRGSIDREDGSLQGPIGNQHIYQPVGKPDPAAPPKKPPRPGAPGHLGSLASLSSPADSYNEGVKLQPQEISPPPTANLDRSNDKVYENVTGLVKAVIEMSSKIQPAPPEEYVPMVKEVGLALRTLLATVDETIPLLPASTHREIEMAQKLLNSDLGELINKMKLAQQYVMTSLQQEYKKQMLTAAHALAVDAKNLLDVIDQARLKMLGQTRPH", "assay": "Inhibition of human recombinant FAK at 10 uM after 4 hrs by Kinase-Glo luminescent assay", "outline": "as §3"}}, "note": "Active and inactive are the calls of the source. The calls are words filed in the database; no cut-off is given here."}
{"smiles": "CC(=O)O[C@H]1C(=O)[C@@]2(C)[C@H]([C@H](OC(=O)c3ccccc3)[C@]3(O)C[C@H](OC(=O)[C@H](O)[C@@H](NC(=O)c4ccccc4)c4ccccc4)C(C)=C1C3(C)C)[C@]1(OC(C)=O)CO[C@@H]1C[C@@H]2O", "note": "[PACLITAXEL]", "values": [{"measurement": "Activity", "setting": "MDA-MB-231 [1]", "value": 11.93, "unit": "%"}, {"measurement": "Activity", "setting": "MDA-MB-231 [2]", "value": 17.23, "unit": "%"}]}
{"smiles": "O=C(c1c[nH]c2ccc([N+](=O)[O-])cc12)c1nccc2c1[nH]c1ccc(O)cc12", "values": [{"measurement": "IC50", "setting": "PC-3", "value": "> 100", "unit": "µM"}, {"measurement": "IC50", "setting": "MCF7", "value": "> 100", "unit": "µM"}, {"measurement": "IC50", "setting": "[3]", "value": "> 100", "unit": "µM"}]}
{"smiles": "CN(C)CCCNC(=O)c1cc2c([nH]c3ccc(O)cc32)c(C(=O)c2c[nH]c3ccccc23)n1", "values": [{"measurement": "IC50", "setting": "[3]", "value": 2.51, "unit": "µM"}]}
{"smiles": "COc1ccc2[nH]cc(C(=O)c3nc(C(=O)O)cc4c3[nH]c3ccccc34)c2c1", "values": [{"measurement": "IC50", "setting": "PC-3", "value": 32.3, "unit": "µM"}, {"measurement": "IC50", "setting": "MCF7", "value": 3.4, "unit": "µM"}, {"measurement": "IC50", "setting": "[3]", "value": 12.1, "unit": "µM"}]}
{"smiles": "NCCCCNC(=O)c1cc2c([nH]c3ccccc32)c(C(=O)c2c[nH]c3ccccc23)n1", "values": [{"measurement": "IC50", "setting": "[3]", "value": 3.04, "unit": "µM"}]}
{"smiles": "O=C(O)c1cc2c([nH]c3ccc(O)cc32)c(C(=O)c2c[nH]c3ccccc23)n1", "values": [{"measurement": "IC50", "setting": "PC-3", "value": 57.9, "unit": "µM"}, {"measurement": "IC50", "setting": "MCF7", "value": 79, "unit": "µM"}, {"measurement": "IC50", "setting": "[3]", "value": 42, "unit": "µM"}]}
{"smiles": "CNCCNC(=O)c1cc2c([nH]c3ccccc32)c(C(=O)c2c[nH]c3ccccc23)n1", "values": [{"measurement": "IC50", "setting": "[3]", "value": 3.98, "unit": "µM"}]}
{"smiles": "CN(C)CCNC(=O)c1cc2c([nH]c3ccc(O)cc32)c(C(=O)c2c[nH]c3ccccc23)n1", "values": [{"measurement": "IC50", "setting": "[3]", "value": 1.33, "unit": "µM"}]}
{"smiles": "O=C(c1c[nH]c2ccc(Br)cc12)c1nccc2c1[nH]c1ccccc12", "values": [{"measurement": "IC50", "setting": "PC-3", "value": "> 100", "unit": "µM"}, {"measurement": "IC50", "setting": "MCF7", "value": 60.9, "unit": "µM"}, {"measurement": "IC50", "setting": "[3]", "value": "> 100", "unit": "µM"}]}
{"smiles": "NCCNC(=O)c1cc2c([nH]c3ccc(O)cc32)c(C(=O)c2c[nH]c3ccccc23)n1", "values": [{"measurement": "IC50", "setting": "[3]", "value": 15.8, "unit": "µM"}]}
{"smiles": "O=C(O)c1cc2c([nH]c3ccccc32)c(C(=O)c2c[nH]c3ccccc23)n1", "values": [{"measurement": "Activity", "setting": "MDA-MB-231 [4]", "value": 17.68, "unit": "%"}, {"measurement": "IC50", "setting": "PC-3", "value": 16.9, "unit": "µM"}, {"measurement": "Activity", "setting": "MDA-MB-231 [5]", "value": "Active"}, {"measurement": "Activity", "setting": "MDA-MB-231 [6]", "value": 4.89, "unit": "%"}, {"measurement": "IC50", "setting": "MCF7", "value": 23.4, "unit": "µM"}, {"measurement": "IC50", "setting": "[3]", "value": 24.8, "unit": "µM"}, {"measurement": "Activity", "setting": "MDA-MB-231 [7]", "value": "Dose-dependent effect"}]}
{"smiles": "NCCNC(=O)c1cc2c([nH]c3ccccc32)c(C(=O)c2c[nH]c3ccccc23)n1", "values": [{"measurement": "IC50", "setting": "[3]", "value": 12.6, "unit": "µM"}]}
{"smiles": "NCCCCNC(=O)c1cc2c([nH]c3ccc(O)cc32)c(C(=O)c2c[nH]c3ccccc23)n1", "values": [{"measurement": "IC50", "setting": "[3]", "value": 8.7, "unit": "µM"}]}
{"smiles": "O=C(c1c[nH]c2ccccc12)c1nccc2c1[nH]c1ccccc12", "values": [{"measurement": "IC50", "setting": "PC-3", "value": 55.1, "unit": "µM"}, {"measurement": "IC50", "setting": "MCF7", "value": "> 100", "unit": "µM"}, {"measurement": "IC50", "setting": "[3]", "value": "> 100", "unit": "µM"}]}
{"smiles": "O=C(c1c[nH]c2ccc([N+](=O)[O-])cc12)c1nccc2c1[nH]c1ccccc12", "values": [{"measurement": "IC50", "setting": "PC-3", "value": 38.8, "unit": "µM"}, {"measurement": "IC50", "setting": "MCF7", "value": "> 100", "unit": "µM"}, {"measurement": "IC50", "setting": "[3]", "value": "> 100", "unit": "µM"}]}
{"smiles": "COc1ccc2[nH]cc(C(=O)c3nccc4c3[nH]c3ccccc34)c2c1", "values": [{"measurement": "IC50", "setting": "PC-3", "value": 49.9, "unit": "µM"}, {"measurement": "IC50", "setting": "MCF7", "value": 6.94, "unit": "µM"}, {"measurement": "IC50", "setting": "[3]", "value": 18.8, "unit": "µM"}]}
{"smiles": "O=C(c1c[nH]c2ccccc12)c1nccc2c1[nH]c1ccc(O)cc12", "values": [{"measurement": "inhibition", "setting": "[8]", "value": 11, "unit": "%"}, {"measurement": "inhibition", "setting": "[9]", "value": 9, "unit": "%"}, {"measurement": "Activity", "setting": "MDA-MB-231 [4]", "value": 41, "unit": "%"}, {"measurement": "IC50", "setting": "PC-3", "value": 16.4, "unit": "µM"}, {"measurement": "Activity", "setting": "MDA-MB-231 [5]", "value": "Active"}, {"measurement": "inhibition", "setting": "[10]", "value": 8, "unit": "%"}, {"measurement": "Activity", "setting": "MDA-MB-231 [6]", "value": 11.16, "unit": "%"}, {"measurement": "IC50", "setting": "MCF7", "value": 12.9, "unit": "µM"}, {"measurement": "IC50", "setting": "[3]", "value": 6.35, "unit": "µM"}, {"measurement": "Activity", "setting": "MDA-MB-231 [7]", "value": "Dose-dependent effect"}, {"measurement": "inhibition", "setting": "[11]", "value": 10, "unit": "%"}, {"measurement": "inhibition", "setting": "[12]", "value": 11, "unit": "%"}]}
{"smiles": "CN(C)CCNC(=O)c1cc2c([nH]c3ccccc32)c(C(=O)c2c[nH]c3ccccc23)n1", "values": [{"measurement": "IC50", "setting": "[3]", "value": 3.56, "unit": "µM"}]}
{"smiles": "O=C(c1c[nH]c2ccc(Br)cc12)c1nccc2c1[nH]c1ccc(O)cc12", "values": [{"measurement": "IC50", "setting": "PC-3", "value": "> 100", "unit": "µM"}, {"measurement": "IC50", "setting": "MCF7", "value": "> 100", "unit": "µM"}, {"measurement": "IC50", "setting": "[3]", "value": "> 100", "unit": "µM"}]}
{"smiles": "COc1ccc2[nH]cc(C(=O)c3nccc4c3[nH]c3ccc(O)cc34)c2c1", "values": [{"measurement": "IC50", "setting": "PC-3", "value": "> 100", "unit": "µM"}, {"measurement": "IC50", "setting": "MCF7", "value": "> 100", "unit": "µM"}, {"measurement": "IC50", "setting": "[3]", "value": 44.5, "unit": "µM"}]}
{"smiles": "CNCCNC(=O)c1cc2c([nH]c3ccc(O)cc32)c(C(=O)c2c[nH]c3ccccc23)n1", "values": [{"measurement": "IC50", "setting": "[3]", "value": 4.36, "unit": "µM"}]}
{"smiles": "CN(C)CCCNC(=O)c1cc2c([nH]c3ccccc32)c(C(=O)c2c[nH]c3ccccc23)n1", "values": [{"measurement": "IC50", "setting": "[3]", "value": 6.02, "unit": "µM"}]}
{"smiles": "COC(=O)c1cc2c([nH]c3ccc(O)cc32)c(C(=O)c2c[nH]c3ccccc23)n1", "values": [{"measurement": "IC50", "setting": "[3]", "value": 3.16, "unit": "µM"}]}
{"smiles": "COC(=O)c1cc2c([nH]c3ccccc32)c(C(=O)c2c[nH]c3ccccc23)n1", "values": [{"measurement": "IC50", "setting": "[3]", "value": 12.6, "unit": "µM"}]}
{"smiles": "NCCCNC(=O)c1cc2c([nH]c3ccccc32)c(C(=O)c2c[nH]c3ccccc23)n1", "values": [{"measurement": "IC50", "setting": "[3]", "value": 2.48, "unit": "µM"}]}
